# Screens: PubChem, several laboratories
# The list is not random: actives were taken first. Their share in the collection is about 3.8%.
# HSP90 inh: HSP90 inhibitors, primary screen, cell lysate, luminescence. Rabbit reticulocyte lysate, luciferase refolding luminescence, 3 h. inhibition, % at 5.6 µM. 0.91% of 290,000 active;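 active means inhibition above the screen-wide mean plus 3 SD, computed separately per campaign, cut at about 16% in these data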;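 further: 0% = DMSO wells and 100% = 60 µM geldanamycin wells; inhibitors lower the luminescence because luciferase stays unfolded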
# HSF-1 act: HSF-1 activators, primary screen, NIH3T3-HGL cells, MG132 stress, luminescence, single point; NIH3T3-HGL HSF-1 luciferase reporter, 8 h; 100% = twice DMSO control signal; activation, % at 9 µM; 1.7% of 300,000 active;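 active means mean replicate activation of at least 50% with a set share of replicates each reaching 50%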;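 further: 0% = median of the neutral control wells and 100% = twice that signal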
# NS3 helicase inh: inhibitors of HCV NS3 helicase, primary screen, biochemical, Cy5 molecular beacon fluorescence; Hepatitis C virus NS3 helicase; NS3 helicase DNA unwinding; inhibition, % at 10.9 µM; 0.56% of 290,000 active;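 active means inhibition above the mean of all tested compounds plus 3 SD, set per campaign, cut at about 35% in these data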;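 further: 0% = DMSO wells and 100% = thioflavine S control wells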
#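 System: NS3 helicase fragment of HCV / Schedule: 1 h at 25 °C / Control set: DMSO alone as 0% and 110 µM thioflavine S as 100% / Reagent: Cy5/quencher beacon DNA duplex and ATP to start / Technique: Cy5 fluorescence / Replication: singlicate / Evaluation: % inhibition of end-to-start signal ratio versus controls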
# Hep lipid drop: inhibitors of hepatocyte lipid droplet formation, primary screen, imaging, high-throughput imaging, BODIPY stain; AML12 mouse hepatocytes, oleate lipid droplets; inhibition, % at 6.5 µM; 0.4% of 240,000 active; AID 1656, 2009;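 active means lipid droplet intensity inhibited by at least 50%, with more than 500 cells counted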
#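 Assay system: AML12 hepatocytes (mouse); Probe or stimulus: oleic acid at 100 µM to induce lipid droplet formation; Dosing: compound at 6.5 µM only; Schedule: compound with oleate, overnight; Detection: fluorescence imaging, 20x objective, two fields per well; Measure: % inhibition of lipid droplet signal.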
# HSF1 inhib: HSF1 inhibitors in luciferase reporter cells, primary screen, cell-based, NIH3T3, luminescence; NIH3T3-HGL HSE-luciferase, MG132-induced, luminescence 8 h; active compounds read low; activity change, negative = inhibition, % at 7.5 µM (by protocol); 0.77% of 300,000 active; AID 2098, 2009;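 active means more than half of replicate wells show activity change below -50%, luminescence cut by over half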;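 further: luciferase reports HSF-1 transcriptional activity via heat shock element; 0% = median of DMSO wells and -100% = zero luminescence signal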
# Numbers without * were called inactive; . = no result shown.
SMILES,HSP90 inh,HSF-1 act,NS3 helicase inh,Hep lipid drop,HSF1 inhib
CCC(CO)NCC#Cc1ccccc1 (stereo not drawn),1,62*,-1,0,32
CCOc1ccc(C(=O)Nc2nnn(CC)n2)cc1,16*,11,7,.,13
CCOc1ccccc1/C=C/C(=O)c1ccc(Cl)cc1,4,69*,-17,-4,30
C=CCNC(=O)C1CC(=O)N(c2ccc(OCC(=O)Nc3ccccc3)cc2)C1 (stereo not drawn),-3,53*,-5,30,21
COc1ccc(C(=O)Nc2cc3c(cc2Cl)OCCCO3)cc1,-2,53*,4,-5,39
Cc1ccc2[nH]c(=O)c(CN(Cc3cccs3)Cc3nnnn3Cc3ccccc3)cc2c1,-2,71*,-3,.,24
O=C(CSc1nnc(-c2ccncc2)o1)Nc1ccccc1Cl,0,6,-6,-10,1
Cc1c(N2C(=O)C3C4C=CC(C4)C3C2=O)c(=O)n(-c2ccccc2)n1C (stereo not drawn),-1,-4,9,0,-8
COc1ccccc1NC(=O)c1ccccc1N(Cc1ccccc1)S(C)(=O)=O,-1,6,4,-29,0
O=C(O)C1CCN(C(=O)c2ccc3c(c2)OCO3)CC1,2,-19,6,4,-1
Cc1ccc(C2/C(=C(/O)c3ccccc3)C(=O)C(=O)N2CCN2CCOCC2)o1 (stereo not drawn),8,-11,15,.,-9
COc1ccc(-c2csc(N3C(=O)CNC3=S)n2)cc1,0,29,-8,6,8
COc1ccc(N2CCN(C(=O)c3cc4c(s3)-c3ccccc3OC4)CC2)cc1,-1,-2,-12,2,-1
COc1ccc(-c2csc(Nc3ccccn3)n2)cc1OC,2,48,-20,-6,22
COc1ccc(Cl)cc1NC(=O)NCc1ccc2c(c1)OCO2,-1,6,-1,-26,4
O=S(=O)(NCc1ccccn1)c1ccccn1,-2,3,2,21,-9
O=C(NC1CCCC1)C(c1ccccc1)N(Cc1cccnc1)C(=O)Cc1cccs1 (stereo not drawn),0,55*,-3,-7,17
Cc1cccc2cc(CN(Cc3ccco3)C(c3nnnn3CCc3ccccc3)C(C)C)c(=O)[nH]c12 (stereo not drawn),3,198*,12,.,138
CCN1/C(=C/C=C/c2oc3ccc4ccccc4c3[n+]2CC)Oc2ccc3ccccc3c21,3,300*,-44,-132,238
CCCNC(=O)c1oc2ccc3c(c2c1C)C(=O)CC(C)(C)O3,-4,59*,1,1,52
Cc1cc(C(=O)NCCC2=CCCCC2)ccc1[N+](=O)[O-],2,58*,-5,-8,39
[O-][n+]1ccccc1SC/C=C/c1ccccc1,-2,53*,-2,4,22
O=C(NC1CCCc2ccccc21)c1c(F)cccc1Cl (stereo not drawn),-1,-4,-1,.,-7
Cc1ccc(C)c(Nc2ncccc2C(=O)NCc2cccs2)c1,0,55*,-19,-29,24
Cc1ccccc1C(=O)O/N=C(\N)c1ccc([N+](=O)[O-])cc1,-3,33,-17,0,9
SMILES,HSP90 inh,HSF-1 act,NS3 helicase inh,Hep lipid drop,HSF1 inhib
Cc1cc2nc(-c3ccc[nH]c3=O)n(Cc3ccccc3F)c2cc1C,3,-43,1,12,-25
Cc1nn2cc(-c3ccc(-c4ccccc4)cc3)nc2s1,1,11,-5,.,-7
CN(C)c1ccc(CNC(=O)c2ccc(CNc3c(N4CCCCC4)c(=O)c3=O)cc2)cc1,-2,61*,0,.,30
CC1CC(C)CN(CCCNC(=O)c2nn(C)c3c2CS(=O)(=O)c2ccccc2-3)C1 (stereo not drawn),-3,0,8,-11,1
CCCCSCCCNC(=O)c1ccc(CS(=O)(=O)c2ccc(OC)cc2)o1,-3,13,2,-31,10
Cc1ccc(OCCn2cnc3ccccc3c2=O)c([N+](=O)[O-])c1,-3,58*,-3,-1,26
CC(C)C(C(=O)NCc1ccccc1)N(CC1CCCO1)C(=O)CNS(=O)(=O)c1ccccc1 (stereo not drawn),-5,83*,4,-18,36
COc1ccc(CCNC(=O)COc2ccc(N(C)S(=O)(=O)c3ccc(C)cc3)cc2)cc1,0,53*,-20,-15,8
CN(C)c1ccc(-c2ccncc2)cc1,.,.,.,-11,.
Cc1cc(-c2csc(Nc3ccccn3)n2)ccc1F,5,80*,-11,2,31
CC(=O)c1nn(-c2cccc(Br)c2)cc1C(=O)c1ccccc1,-7,12,-2,2,-6
CC(=O)c1ccc(NC(=O)C2C3C=CC(C3=C(c3ccccc3)c3ccccc3)C2C(=O)O)cc1 (stereo not drawn),0,-22,9,0,-10
COc1ccc(/C(N)=N/OC(=O)CSc2ccccc2)cc1OC,2,62*,10,-2,59
Cc1cccc(NC(=O)c2ccc(N3CCCCC3)c([N+](=O)[O-])c2)n1,4,62*,-13,.,32
COc1ccc(Br)c(C(=O)OCc2cc(=O)oc3cc(C)ccc23)c1,1,44,0,-1,12
Cc1ccc(OCCSc2ncccn2)c(C)c1,2,62*,4,28,36
OC(CNCc1ccco1)Cn1c2ccc(Br)cc2c2cc(Br)ccc21 (stereo not drawn),-3,61*,-13,-13,23
N#C/C(=C\c1ccc(OCc2ccc(Br)cc2)cc1)C(=O)Nc1cccc(C(=O)O)c1,0,72*,-12,4,34
CC(NCc1ccc(S(N)(=O)=O)cc1)C(=O)Nc1ccc([N+](=O)[O-])cc1Cl (stereo not drawn),1,3,-4,4,-4
Cc1ccc2sc(NNC(=O)c3cc(=O)c4ccccc4o3)nc2c1C,18*,6,9,17,14
CCOc1ccc(NS(=O)(=O)c2ccc(C(=O)NC3CCC(O)CC3)cc2)cc1 (stereo not drawn),.,-7,.,.,0
COc1cccc(-c2cc(C(=O)Nc3cccnc3)no2)c1,11,78*,5,-3,33
COc1ccccc1-n1c(SCC(=O)Nc2ccc(Br)cc2)nc(O)cc1=O,-6,48,23,-4,13
CC(=O)c1ccc(NC(=O)CCCN2C(=O)/C(=C/C(C)=C/c3ccccc3)SC2=S)cc1,-3,70*,0,-3,37
Cc1ccc2nsnc2c1NS(=O)(=O)c1c(C)ccc2nsnc12,1,-3,-3,.,-8
O=C(COC(=O)CC1c2ccccc2CCN1S(=O)(=O)c1ccccc1)Nc1ccccc1 (stereo not drawn),1,58*,0,4,18
CCOC(=O)c1ccc(NC(=O)CCOc2ccccc2)cc1,0,0,-1,21,4
